The record followed here is ChEMBL document CHEMBL2057080, “Synthesis, biological evaluation, and structure-activity relationships of a novel class of apurinic/apyrimidinic endonuclease 1 inhibitors” (J Med Chem, 2012).

For orientation: inhibition means the relative decrease from the control value, in per cent. A word on the IC50: it is the point on the concentration scale where inhibition reaches its midpoint.

Active and inactive are the calls of the source. No cut-off for these calls is given here.

Test [1] concerns the target T1, DNA repair nuclease/redox regulator APEX1 (Homo sapiens, UniProt P27695). The experiment in a line: Inhibition of human recombinant APE1 at 57 uM after 15 mins by fluorescence based HTS assay. The essentials: (§1)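 APE1 inhibition was measured in the fluorescence-based qHTS format at up to 57 µM. IC50 is the average of three separate experiments.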
Test [2] has as its target T1, DNA repair nuclease/redox regulator APEX1. The experiment in a line: Inhibition of human recombinant APE1 after 15 mins by fluorescence based HTS assay. The essentials:
as §1

For test [3] the target is unchanged. In words: Inhibition of recombinant APE1 using […]-5'-AP-DNA as substrate incubated for 15 mins prior to substrate addition measured after 5 mins by PAGE analysis.
The target is the same in test [4]. In words: Inhibition of APE1 in human HeLa whole cell extract using […]-5'-AP-DNA as substrate assessed as activity remaining at 100 uM incubated for 15 mins prior to substrate addition measured after 5 mins by PAGE analysis relative to control. In short, it runs like this: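 HeLa whole cell extract (300 ng; KCl-extracted hypotonic lysate) was preincubated with inhibitor for 15 min at room temperature, at 100 µM or at 0–100 µM. Then 0.5 pmol 32P AP-DNA was added for 5 min at 37 °C. Samples were run on denaturing PAGE, and incision is reported relative to the no-inhibitor control, from three independent measurements.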

Test [5] shares this target. The experiment in a line: Inhibition of APE1 in human HeLa cells assessed as accumulation of genomic AP sites […] after 24 hrs by aldehyde reactive probe-based assay relative to control. The class given is cell-based. In short, it runs like this:
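HeLa cells at 80% confluency were exposed for 24 h at 37 °C to DMSO, 275 µM MMS, or 7.5 µM inhibitor, each alone, or to 275 µM MMS plus 7.5 µM inhibitor. Genomic DNA was isolated and adjusted to 100 ng/µL. 10 µL was labelled with aldehyde reactive probe (biotin-hydrazide reagent) and AP sites were quantified by kit. Samples ran in triplicate and were compared with a Student's t test.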

T1 sequence (P27695 whole entry): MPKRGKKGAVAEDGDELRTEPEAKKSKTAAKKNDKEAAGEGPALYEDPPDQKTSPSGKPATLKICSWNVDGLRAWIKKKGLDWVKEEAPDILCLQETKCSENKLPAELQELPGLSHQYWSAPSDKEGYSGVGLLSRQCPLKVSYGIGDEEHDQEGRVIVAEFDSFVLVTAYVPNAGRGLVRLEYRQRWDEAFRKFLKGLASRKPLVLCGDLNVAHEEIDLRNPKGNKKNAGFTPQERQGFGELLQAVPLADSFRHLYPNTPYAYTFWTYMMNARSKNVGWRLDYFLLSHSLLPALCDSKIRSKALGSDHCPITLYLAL

For the compound `CC(C)N1CCc2c(sc(N)c2-c2nc3ccccc3s2)C1`, the inhibition in test [1] came to 40%. In the case of `CC(C)N1CCc2c(sc(NC(=O)C(F)F)c2-c2nc3ccccc3s2)C1`, the IC50 in test [2] turned out to be 5.3 µM. As for `CC(=O)Nc1sc2c(c1-c1nc3ccccc3s1)CN(C(C)C)C2`, the IC50 in test [2] stood at 3.1 µM; in test [3], 4 µM. Besides, the Activity in test [4] came to 57%.

Regarding `O=C(O)c1sc2c(c1-c1nc3ccccc3s1)CCNC2`, the IC50 in test [2] is > 57 µM.

For the compound `COS(C)(=O)=O`, the inhibition result in test [5] was “Active”. `O=C(O)c1cc2cccc([N+](=O)[O-])c2[nH]1`: in test [1], the inhibition turned out to be 40%.

For `CC(=O)Nc1cc2c(s1)CNCC2`, the inhibition in test [1] was 47%. For the compound `COC(=O)Nc1sc2c(c1-c1nc3ccccc3s1)CCNC2`, the IC50 in test [2] was found to be 11.1 µM. On to `O=C(CCc1ccccc1)Nc1sc2c(c1-c1nc3ccccc3s1)CCNC2`, for which the IC50 in test [2] was > 57 µM.

As for `CC(=O)Nc1sc2c(c1-c1csc3ccccc13)CCNC2`, in test [2], the IC50 is > 57 µM. For the compound `CC(=O)Nc1sc2c(c1-c1nc3ccccc3s1)CCN(C(C)C)CC2`, the values for the IC50 in test [2] and in test [3] were 17.6 µM and 13 µM, respectively. For the same compound, in test [4], the Activity amounted to 1.1%.

`CC(=O)Nc1sc2c(c1-c1nc3ccccc3s1)CCN(C(=O)OC(C)(C)C)C2`: the half-maximal inhibitory concentration (IC50) in test [2] was > 57 µM. As to `O=C(Nc1sc2c(c1-c1nc3ccccc3s1)CCNC2)C(F)F`, the IC50 in test [2] stood at 3.8 µM; in test [3], 4 µM. Further, the Activity in test [4] worked out at 38%. `CC(=O)Nc1sc2c(c1-c1nccs1)CCNC2`: the inhibition in test [1] is 55%. As to `CC(=O)Nc1sc2c(c1-c1cc3ccccc3s1)CCNC2`, the inhibition in test [1] amounted to 23%. Turning to `O=C(Nc1sc2c(c1-c1nc3ccccc3s1)CCNC2)C(F)(F)F`, in test [2], the IC50 came out at 17.6 µM. With `CC(=O)Nc1sc2c(c1Br)CCNC2`, the inhibition in test [1] worked out at 30%. Turning to `CC(=O)Nc1sc2c(c1-c1cc3ccccc3o1)CCNC2`, in test [1], the inhibition worked out at 66%. For the compound `CC(=O)Nc1sc2c(c1-c1nc3ccccc3s1)CCS(=O)(=O)C2`, in test [1], the inhibition was found to be 29%.

`CC(C)N1CCc2c(sc(NC(=O)Cc3ccccc3)c2-c2nc3ccccc3s2)C1`: the inhibition in test [1] was determined as 53%. For `COC(=O)c1sc2c(c1-c1nc3ccccc3s1)CCNC2`, the IC50 in test [2] is > 57 µM. Take `CC(C)(C)C(=O)Nc1sc2c(c1-c1nc3ccccc3s1)CCNC2`: in test [2], the concentration for half-maximal inhibition (IC50) is > 57 µM. `CC(=O)Nc1sc2c(c1-c1cccs1)CCNC2`: the inhibition in test [1] worked out at 34%. With `CC(=O)Nc1sc2c(c1-c1nc3ccccc3s1)CCN(C)C2`, the half-inhibitory concentration (IC50) in test [2] is 3.8 µM; in test [3] it was 5 µM. Moreover, in test [4], the Activity was 26%.

For the compound `Cc1noc(Nc2sc3c(c2-c2nc4ccccc4s2)CCNC3)n1`, the half-inhibitory concentration (IC50) in test [2] turned out to be 18.2 µM. For `CC(=O)Nc1sc2c(c1-c1nc3ccccc3s1)CCSC2`, the inhibition in test [1] came to 56%.

In the case of `c1ccc2sc(-c3csc4c3CCNC4)nc2c1`, the IC50 in test [2] came out at 25.2 µM. Turning to `CC(=O)Nc1sc2c(c1-c1nc3ccccc3o1)CCN(C(C)C)C2`, the IC50 came out at 20.4 µM in test [2] and 13 µM in test [3]. In addition, the Activity in test [4] came out at 12%. Turning to `CC(=O)Nc1sc2c(c1-c1nc3ccccc3s1)CCN(Cc1ccccc1)C2`, the inhibition in test [1] came out at 41%. For `CC(=O)Nc1sc2c(c1-c1nc3ccccc3s1)CNCC2`, the inhibition in test [1] came out at 31%. Consider `Cc1nnc(-c2sc3c(c2-c2nc4ccccc4s2)CCNC3)o1`, for which, in test [2], the IC50 is > 57 µM. For the compound `CC(=O)Nc1sc2c(c1-c1ccco1)CCNC2`, in test [1], the inhibition was found to be 41%. `CC(C)N1CCc2c(sc(NC(=O)c3ccccc3)c2-c2nc3ccccc3s2)C1`: the inhibition in test [1] came out at 57%. Consider `C#CCCC(=O)Nc1sc2c(c1-c1nc3ccccc3s1)CCN(C(C)C)C2`, for which the inhibition in test [1] was determined as 57%. With `CC(=O)Nc1sc2c(c1-c1nc(-c3ccccc3)cs1)CCN(C(C)C)C2`, the IC50 in test [2] amounted to 2.9 µM; in test [3], 3 µM. Also, the Activity in test [4] was 15%.

`O=C(Nc1sc2c(c1-c1nc3ccccc3s1)CCNC2)C1CC1`: the IC50 in test [2] was found to be 6 µM.

For the compound `Cc1nnc(Nc2sc3c(c2-c2nc4ccccc4s2)CCNC3)o1`, in test [2], the IC50 came to 19 µM. Take `CC(=O)Nc1sc2c(c1-c1nc3ccccc3s1)CCCN(C(C)C)C2`: the IC50 in test [2] is 12.9 µM; in test [3], 14 µM. In test [4], the Activity was 14%. As for `CC(=O)Nc1sc2c(c1-c1nc3ccccc3s1)CCN(C(C)=O)C2`, the inhibition in test [1] is 59%. Consider `Cc1noc(-c2sc3c(c2-c2nc4ccccc4s2)CCNC3)n1`, for which the IC50 in test [2] is > 57 µM. For the compound `CC(=O)Nc1sc2c(c1C#N)CCN(C(C)C)C2`, the inhibition in test [1] is 31%.

On to `O=C(Nc1sc2c(c1-c1nc3ccccc3s1)CCNC2)C1CCCC1`, for which the inhibition in test [1] worked out at 55%.

Turning to `C#CCCC(=O)Nc1sc2c(c1-c1nc3ccccc3s1)CCNC2`, the IC50 in test [2] is 12 µM. In the case of `CC(=O)Nc1sc2c(c1-c1cc3ccccc3[nH]1)CCNC2`, in test [2], the IC50 is > 57 µM. For the compound `CC(=O)Nc1sc2c(c1C(=O)O)CCNC2`, in test [1], the inhibition is 29%. Regarding `CC(=O)Nc1sc2c(c1-c1cccc3ccccc13)CCNC2`, the IC50 in test [2] is > 57 µM. For `CC(=O)Nc1sc2c(c1-c1ncco1)CCNC2`, in test [1], the inhibition worked out at 45%. `CCCCC(=O)Nc1sc2c(c1-c1nc3ccccc3s1)CCN(C(C)C)C2`: the IC50 in test [2] was 9.1 µM. Consider `CC(=O)Nc1sc2c(c1-c1ccccc1)CCNC2`, for which the inhibition in test [1] stood at 42%. Regarding `CC(=O)Nc1sc2c(c1-c1nc3ccccc3s1)CCOC2`, the inhibition in test [1] worked out at 41%. Turning to `CC(=O)Nc1sc2cnccc2c1-c1nc2ccccc2s1`, the IC50 in test [2] was > 57 µM.

In the case of `CC(=O)Nc1sc2c(c1-c1nc3ccccc3s1)CCNC2`, the IC50 in test [2] came to 2.9 µM; in test [3], 5 µM. The Activity in test [4] came to 1.4%. For the compound `CC(C)N1CCc2c(sc(NC(=O)C3CCCCC3)c2-c2nc3ccccc3s2)C1`, the IC50 in test [2] came out at 8.3 µM.
